Assay results collected from several papers.
Lines come from different studies, so protocols differ.

c1cc([C@H]2CC[C@]3(CC2)OO[C@]2(O3)C3CC4CC(C3)CC2C4)ccc1OCCN1CCOCC1
Cmax (human, plasma; oral, 1200 mg, patients): 1.5 µg/mL

CC[C@H](C)[C@H](NC(=O)[C@H](CC(C)C)NC(=O)[C@H](Cc1c[nH]c2ccccc12)NC(=O)[C@H](CCC(N)=O)NC(=O)[C@@H](NC(=O)[C@H](Cc1ccccc1)NC(=O)[C@H](C)NC(=O)[C@H](CCCCNC(=O)COCCOCCNC(=O)COCCOCCNC(=O)CC[C@H](NC(=O)CCCCCCCCCCCCCCCCCCC(=O)O)C(=O)O)NC(=O)[C@H](CCC(N)=O)NC(=O)[C@H](C)NC(=O)[C@@H](NC(=O)[C@H](CCCCN)NC(=O)[C@H](CC(=O)O)NC(=O)[C@H](CC(C)C)NC(=O)C(C)(C)NC(=O)[C@@H](NC(=O)[C@H](CO)NC(=O)[C@H](Cc1ccc(O)cc1)NC(=O)[C@H](CC(=O)O)NC(=O)[C@H](CO)NC(=O)[C@@H](NC(=O)[C@H](Cc1ccccc1)NC(=O)[C@@H](NC(=O)CNC(=O)[C@H](CCC(=O)O)NC(=O)C(C)(C)NC(=O)[C@@H](N)Cc1ccc(O)cc1)[C@@H](C)O)[C@@H](C)O)[C@@H](C)CC)[C@@H](C)CC)C(C)C)C(=O)N[C@@H](C)C(=O)NCC(=O)NCC(=O)N1CCC[C@H]1C(=O)N[C@@H](CO)C(=O)N[C@@H](CO)C(=O)NCC(=O)N[C@@H](C)C(=O)N1CCC[C@H]1C(=O)N1CCC[C@H]1C(=O)N1CCC[C@H]1C(=O)N[C@@H](CO)C(N)=O
Cmax (human, plasma; subcutaneous, 1.5 mg, multiple doses, healthy volunteers): 0.198 µg/mL

Cc1ncc2n1-c1ccc(Cl)cc1C(c1ccccc1F)=NC2
Cmax (human, plasma; oral, 2 mg, single dose): 0.00974 µg/mL

N=c1c2c(-c3ccccc3)c(-c3ccccc3)n(Cc3ccccc3)c2ncn1[C@H]1CC[C@H](O)CC1
bioavailability (male cynomolgus monkey, plasma; oral, 1 mg/kg, single dose): > 80%

CN1CCCCC1Cn1cc(C(=O)c2cc([N+](=O)[O-])ccc2I)c2ccccc21 (racemic)
Tmax (mouse, brain; intravenous, 25 mg/kg): 15 min

O=C(NCc1ccc(F)cc1)c1cccc(Nc2ccc(-c3ccccc3)nn2)c1
CC50 (FRT; cell growth or viability, MTS; 48 h): > 100 µM

COc1ccc2c(c1)[C@]13CCCC[C@@H]1[C@H](C2)N(C)CC3
efflux ratio (Caco-2; 10 µM, pH 6.5): 2

N=C(N)NCCC[C@@H](NC(=O)[C@@H](N)Cc1ccccc1)C(=O)N[C@@H](Cc1ccccc1)C(=O)N[C@@H](CCCCN)C(N)=O
Cmax (human, plasma; subcutaneous, 25 mg, patients): 0.973 µg/mL

CCOC(=O)c1c(NCc2ccc(SC)cc2)c2cccc(C)c2[nH]c1=O
CC50 (FRT; cell growth or viability, MTS; 48 h): 91.6 µM
